Assay results reported in ChEMBL document CHEMBL1141647, “Novel ofloxacin derivatives: synthesis, antimycobacterial and toxicological evaluation” (Bioorg Med Chem Lett, 2008).
≈ marks a conversion by molar mass, not a printed value.

Legend:
[1] = test system: Mycobacterium tuberculosis; assay: Antimycobacterial activity against Mycobacterium tuberculosis H37Rv by agar dilution method; format: functional
Outline: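 MIC99 was taken as the lowest concentration giving complete inhibition of bacterial growth.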

[2] = test system: Mycolicibacterium smegmatis; assay: Antimycobacterial activity against Mycobacterium smegmatis ATCC 14468 by agar dilution method; format: functional
Outline: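 MC² (M. smegmatis) growth inhibition; MIC99 taken as the lowest concentration giving complete inhibition of bacterial growth, in µM.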

Vero = assay: Cytotoxicity against african green monkey Vero cells after 72 hrs by MTT assay; format: cell-based; conditions: Chlorocebus sabaeus
Outline: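 Vero cells exposed for 72 h; tested up to 62.5 µg/mL. Viability was read as cellular conversion of MTT to formazan, and IC50 was reported in µM.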

Mus musculus [3] = assay: Phototoxic effect in UV light irradiated mouse assessed as number of mouse bearing erythema at 140 mg/kg, after 48 hrs relative to control; format: ADME, organism-based; parameters: dose 140 mg/kg; conditions: in vivo
Outline: (§1)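 Mice received 140 mg/kg and were UV-irradiated immediately after dosing, irradiation ending at 4 h. Both ears were scored for erythema at 0, 4, 24, 48, 72 and 96 h, counted as the number of mice with erythema. Vehicle control was 0.5% aqueous sodium carboxymethylcellulose at 10 mL/kg.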

Mus musculus [4] = assay: Phototoxic effect in UV light irradiated mouse assessed as number of mouse bearing erythema at 140 mg/kg, after 24 hrs relative to control; format: ADME, organism-based; parameters: dose 140 mg/kg; conditions: in vivo; outline: as §1
Mus musculus [5] = assay: Phototoxic effect in UV light irradiated mouse assessed as number of mouse bearing erythema at 140 mg/kg, after 96 hrs relative to control; format: ADME, organism-based; parameters: dose 140 mg/kg; conditions: in vivo; outline: as §1
Mus musculus [6] = assay: Phototoxic effect in UV light irradiated mouse assessed as ear thickness at 140 mg/kg, after 96 hrs relative to control; format: ADME, organism-based; parameters: dose 140 mg/kg; conditions: in vivo
Outline: (§2)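 Mice dosed at 140 mg/kg and exposed to UV immediately after dosing. Irradiation ended at 4 h. Ear thickness (mm) was measured at 0 (pre-dose), 4, 24, 48, 72 and 96 h, left and right ears averaged, mean ± SEM. Comparison was against vehicle controls (0.5% aqueous sodium carboxymethylcellulose, 10 mL/kg) and against the 0 h reading.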

Mus musculus [7] = assay: Phototoxic effect in UV light irradiated mouse assessed as ear thickness at 140 mg/kg, after 24 hrs relative to control; format: ADME, organism-based; parameters: dose 140 mg/kg; conditions: in vivo; outline: as §2
DNA gyrase subunit A = DNA gyrase subunit A (Mycolicibacterium smegmatis, UniProt Q59556); assay: Inhibition of Mycobacterium smegmatis DNA gyrase
Chain of DNA gyrase subunit A (Q59556 whole entry): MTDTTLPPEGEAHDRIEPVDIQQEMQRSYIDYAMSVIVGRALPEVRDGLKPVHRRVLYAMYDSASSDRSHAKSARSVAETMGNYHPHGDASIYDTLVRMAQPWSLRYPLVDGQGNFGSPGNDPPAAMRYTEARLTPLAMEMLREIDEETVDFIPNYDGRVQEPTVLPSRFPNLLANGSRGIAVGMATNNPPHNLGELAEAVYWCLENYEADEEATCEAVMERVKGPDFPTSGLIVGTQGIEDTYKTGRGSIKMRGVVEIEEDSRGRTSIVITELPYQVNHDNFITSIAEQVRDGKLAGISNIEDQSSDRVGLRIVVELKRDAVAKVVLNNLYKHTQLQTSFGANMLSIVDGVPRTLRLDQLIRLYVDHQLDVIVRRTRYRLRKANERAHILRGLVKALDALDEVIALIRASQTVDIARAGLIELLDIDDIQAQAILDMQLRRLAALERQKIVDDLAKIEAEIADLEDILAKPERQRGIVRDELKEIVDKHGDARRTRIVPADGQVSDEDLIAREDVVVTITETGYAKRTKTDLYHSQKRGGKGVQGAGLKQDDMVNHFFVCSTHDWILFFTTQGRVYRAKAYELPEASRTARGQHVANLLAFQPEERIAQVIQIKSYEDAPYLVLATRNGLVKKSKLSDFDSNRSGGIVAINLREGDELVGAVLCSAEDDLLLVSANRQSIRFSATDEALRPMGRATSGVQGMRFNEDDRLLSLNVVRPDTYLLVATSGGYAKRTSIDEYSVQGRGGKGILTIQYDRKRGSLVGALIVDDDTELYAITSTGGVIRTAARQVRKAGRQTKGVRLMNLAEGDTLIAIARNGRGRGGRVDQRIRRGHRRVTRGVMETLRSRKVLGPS
Outline: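 Inhibition of DNA supercoiling by M. smegmatis (MC²) gyrase, run under standard assay conditions. Varying compound amounts were tested against a fixed amount of enzyme, and IC50 was derived from that series. Relaxed circular DNA served as marker, 5% DMSO as solvent control, and moxifloxacin at 5 µg/mL as positive control.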

Mus musculus [8] = assay: Phototoxic effect in mouse assessed as ear thickness at 140 mg/kg administered before UV light exposure relative to control; format: ADME, organism-based; parameters: dose 140 mg/kg; conditions: in vivo; outline: as §2
Mus musculus [9] = assay: Phototoxic effect in UV light irradiated mouse assessed as number of mouse bearing erythema at 140 mg/kg, after 72 hrs relative to control; format: ADME, organism-based; parameters: dose 140 mg/kg; conditions: in vivo; outline: as §1
Mus musculus [10] = assay: Phototoxic effect in UV light irradiated mouse assessed as ear thickness at 140 mg/kg, after 72 hrs relative to control; format: ADME, organism-based; parameters: dose 140 mg/kg; conditions: in vivo; outline: as §2
Mus musculus [11] = assay: Phototoxic effect in UV light irradiated mouse assessed as ear thickness at 140 mg/kg, after 48 hrs relative to control; format: ADME, organism-based; parameters: dose 140 mg/kg; conditions: in vivo; outline: as §2
Mus musculus [12] = assay: Phototoxic effect in mouse assessed as number of mouse bearing erythema at 140 mg/kg administered before UV light exposure relative to control; format: ADME, organism-based; parameters: dose 140 mg/kg; conditions: in vivo; outline: as §1
Mus musculus [13] = assay: Phototoxic effect in UV light irradiated mouse assessed as ear thickness at 140 mg/kg, after 4 hrs relative to control; format: ADME, organism-based; parameters: dose 140 mg/kg; conditions: in vivo; outline: as §2
Mus musculus [14] = assay: Phototoxic effect in UV light irradiated mouse assessed as number of mouse bearing erythema at 140 mg/kg, after 4 hrs relative to control; format: ADME, organism-based; parameters: dose 140 mg/kg; conditions: in vivo; outline: as §1

Row | SMILES | MIC99 [1] [µM] | MIC99 [2] [µM] | IC50 (Vero) [µM] | other results
1 | CC1COc2c(N3CCN(C(=O)c4ccco4)CC3)c(F)c([N+](=O)[O-])c3c(=O)c(C(=O)O)cn1c23 (centres undefined) | 0.8 (≈ 0.389 µg/mL) | 3.21 (≈ 1.56 µg/mL) | 64.2 | –
2 | CC1COc2c(N3CCN(C(=O)c4ccco4)CC3)c(F)cc3c(=O)c(C(=O)O)cn1c23 (centres undefined) | 7.09 (≈ 3.13 µg/mL) | 3.53 (≈ 1.56 µg/mL) | – | Activity (Mus musculus [3]): Non-toxic; Activity (Mus musculus [4]): Non-toxic; Activity (Mus musculus [5]): Non-toxic; Activity (Mus musculus [6]): 0.3 mm; Activity (Mus musculus [7]): 0.29 mm; IC50 (DNA gyrase subunit A): > 113 µM; Activity (Mus musculus [8]): 0.29 mm; Activity (Mus musculus [9]): Non-toxic; Activity (Mus musculus [10]): 0.29 mm; Activity (Mus musculus [11]): 0.29 mm; Activity (Mus musculus [12]): Non-toxic; Activity (Mus musculus [13]): 0.3 mm
3 | COc1cc2c(cc1OC)CN(c1c(F)c([N+](=O)[O-])c3c(=O)c(C(=O)O)cn4c3c1OCC4C)CC2 (centres undefined) | 1.56 (≈ 0.779 µg/mL) | 12.5 (≈ 6.25 µg/mL) | 62.5 | –
4 | CC1COc2c(N3CCn4cc(C(=O)O)nc4C3)c(F)c(N)c3c(=O)c(C(=O)O)cn1c23 (centres undefined) | 0.88 (≈ 0.39 µg/mL) | 5.28 (≈ 2.34 µg/mL) | > 141 | –
5 | CC1COc2c(N3CCN(Cc4ccc5c(c4)OCO5)CC3)c(F)cc3c(=O)c(C(=O)O)cn1c23 (centres undefined) | 6.5 (≈ 3.13 µg/mL) | 26 (≈ 12.5 µg/mL) | – | –
6 | CC1COc2c(N3CCC4(CC3)OCCO4)c(F)c([N+](=O)[O-])c3c(=O)c(C(=O)O)cn1c23 (centres undefined) | 0.21 (≈ 0.0944 µg/mL) | 3.47 (≈ 1.56 µg/mL) | 139 | –
7 | CC1COc2c(N3CCC4(CC3)OCCO4)c(F)cc3c(=O)c(C(=O)O)cn1c23 (centres undefined) | 0.47 (≈ 0.19 µg/mL) | 3.86 (≈ 1.56 µg/mL) | 155 | Activity (Mus musculus [4]): Toxic; Activity (Mus musculus [5]): Non-toxic; Activity (Mus musculus [6]): 0.35 mm; Activity (Mus musculus [7]): 0.32 mm; IC50 (DNA gyrase subunit A): 124 µM; Activity (Mus musculus [8]): 0.34 mm; Activity (Mus musculus [10]): 0.32 mm; Activity (Mus musculus [11]): 0.31 mm; Activity (Mus musculus [12]): Non-toxic; Activity (Mus musculus [14]): Toxic; Activity (Mus musculus [13]): 0.37 mm
8 | Cc1onc(-c2c(F)cccc2F)c1C(=O)N1CCN(c2c(F)cc3c(=O)c(C(=O)O)cn4c3c2OCC4C)CC1 (centres undefined) | 11 (≈ 6.25 µg/mL) | 44 (≈ 25 µg/mL) | – | –
9 | CC1COc2c(N3CCN(C(=O)C4COc5ccccc5O4)CC3)c(F)c([N+](=O)[O-])c3c(=O)c(C(=O)O)cn1c23 (centres undefined) | 2.81 (≈ 1.56 µg/mL) | 11.3 (≈ 6.25 µg/mL) | 113 | –
10 | CC1COc2c(N3CCn4cc(C(=O)O)nc4C3)c(F)cc3c(=O)c(C(=O)O)cn1c23 (centres undefined) | 0.91 (≈ 0.39 µg/mL) | 29.2 (≈ 12.5 µg/mL) | > 146 | –
11 | CC1COc2c(N3CCC(n4c(=O)[nH]c5cc(Cl)ccc54)CC3)c(F)cc3c(=O)c(C(=O)O)cn1c23 (centres undefined) | 1.52 (≈ 0.78 µg/mL) | 48.7 (≈ 25 µg/mL) | > 122 | –
12 | CC1COc2c(N3CCN(C(=O)C4COc5ccccc5O4)CC3)c(F)cc3c(=O)c(C(=O)O)cn1c23 (centres undefined) | 12.3 (≈ 6.25 µg/mL) | 49.1 (≈ 25 µg/mL) | – | –
13 | CC1COc2c(N3CCN(C)C(c4ccccc4)C3)c(F)cc3c(=O)c(C(=O)O)cn1c23 (centres undefined) | 14.3 (≈ 6.25 µg/mL) | 114 (≈ 50 µg/mL) | – | –
14 | CC1COc2c(N3CCC(O)(c4ccc(Cl)cc4)CC3)c(F)c([N+](=O)[O-])c3c(=O)c(C(=O)O)cn1c23 (centres undefined) | 1.51 (≈ 0.782 µg/mL) | 6.04 (≈ 3.13 µg/mL) | 60.4 | –
15 | CC1CN(c2c(F)c([N+](=O)[O-])c3c(=O)c(C(=O)O)cn4c3c2OCC4C)CC(C)O1 (centres undefined) | 1.85 (≈ 0.78 µg/mL) | 1.85 (≈ 0.78 µg/mL) | 148 | IC50 (DNA gyrase subunit A): > 119 µM
16 | CC1CN(c2c(F)cc3c(=O)c(C(=O)O)cn4c3c2OCC4C)CC(C)O1 (centres undefined) | 4.14 (≈ 1.56 µg/mL) | 4.14 (≈ 1.56 µg/mL) | > 166 | IC50 (DNA gyrase subunit A): > 133 µM
17 | CC1COc2c(N3CCN(Cc4ccc5c(c4)OCO5)CC3)c(F)c([N+](=O)[O-])c3c(=O)c(C(=O)O)cn1c23 (centres undefined) | 2.96 (≈ 1.56 µg/mL) | 1.48 (≈ 0.779 µg/mL) | 119 | –
18 | CC1COc2c(N3CCc4ccccc4C3C(=O)NC(C)(C)C)c(F)c([N+](=O)[O-])c3c(=O)c(C(=O)O)cn1c23 (centres undefined) | 1.45 (≈ 0.781 µg/mL) | 2.89 (≈ 1.56 µg/mL) | 116 | IC50 (DNA gyrase subunit A): 92.8 µM
19 | CC1COc2c(N3CCC4(CC3)OCCO4)c(F)c(N)c3c(=O)c(C(=O)O)cn1c23 (centres undefined) | 3.72 (≈ 1.56 µg/mL) | 11.2 (≈ 4.68 µg/mL) | > 149 | –
20 | CC1COc2c(N3CCN(C(c4ccccc4)c4ccc(Cl)cc4)CC3)c(F)cc3c(=O)c(C(=O)O)cn1c23 (centres undefined) | 5.71 (≈ 3.13 µg/mL) | 45.6 (≈ 25 µg/mL) | – | –
21 | CC1COc2c(N3CCc4ccccc4C3C(=O)NC(C)(C)C)c(F)cc3c(=O)c(C(=O)O)cn1c23 (centres undefined) | 3.16 (≈ 1.56 µg/mL) | 50.7 (≈ 25 µg/mL) | 127 | –
22 | CC1COc2c(N3CCSCC3)c(F)cc3c(=O)c(C(=O)O)cn1c23 (centres undefined) | 2.14 (≈ 0.78 µg/mL) | 4.28 (≈ 1.56 µg/mL) | > 172 | IC50 (DNA gyrase subunit A): 110 µM
23 | Cc1onc(-c2c(F)cccc2F)c1C(=O)N1CCN(c2c(F)c([N+](=O)[O-])c3c(=O)c(C(=O)O)cn4c3c2OCC4C)CC1 (centres undefined) | 5.1 (≈ 3.13 µg/mL) | 1.27 (≈ 0.779 µg/mL) | 102 | –
24 | CC1COc2c(N3CCN(C)C(c4ccccc4)C3)c(F)c([N+](=O)[O-])c3c(=O)c(C(=O)O)cn1c23 (centres undefined) | 3.23 (≈ 1.56 µg/mL) | 6.49 (≈ 3.13 µg/mL) | 130 | –
25 | CC1COc2c(N3CCC(n4c(=O)[nH]c5cc(Cl)ccc54)CC3)c(F)c([N+](=O)[O-])c3c(=O)c(C(=O)O)cn1c23 (centres undefined) | 0.34 (≈ 0.19 µg/mL) | 1.39 (≈ 0.776 µg/mL) | 112 | –
26 | CC1COc2c(N3CCC(O)(c4ccc(Cl)cc4)CC3)c(F)cc3c(=O)c(C(=O)O)cn1c23 (centres undefined) | 6.62 (≈ 3.13 µg/mL) | 26.4 (≈ 12.5 µg/mL) | – | –
27 | COc1cc2c(cc1OC)CN(c1c(F)cc3c(=O)c(C(=O)O)cn4c3c1OCC4C)CC2 (centres undefined) | 1.72 (≈ 0.782 µg/mL) | 13.8 (≈ 6.25 µg/mL) | > 138 | –
28 | CC1COc2c(N3CCN(C)CC3)c(F)cc3c(=O)c(C(=O)O)cn1c23.Cl (centres undefined) | – | – | – | Activity (Mus musculus [6]): 0.35 mm; Activity (Mus musculus [7]): 0.29 mm; Activity (Mus musculus [8]): 0.29 mm; Activity (Mus musculus [10]): 0.35 mm; Activity (Mus musculus [11]): 0.3 mm; Activity (Mus musculus [13]): 0.32 mm
29 | CCn1cc(C(=O)O)c(=O)c2cc(F)c(N3CCNC(C)C3)c(F)c21 (centres undefined) [LOMEFLOXACIN] | – | – | – | Activity (Mus musculus [3]): Toxic; Activity (Mus musculus [4]): Toxic; Activity (Mus musculus [5]): Toxic; Activity (Mus musculus [6]): 0.6 mm; Activity (Mus musculus [7]): 0.48 mm; Activity (Mus musculus [8]): 0.31 mm; Activity (Mus musculus [9]): Toxic; Activity (Mus musculus [10]): 0.64 mm; Activity (Mus musculus [11]): 0.53 mm; Activity (Mus musculus [12]): Non-toxic; Activity (Mus musculus [14]): Toxic; Activity (Mus musculus [13]): 0.4 mm
